Series [1] addresses T1, A disintegrin and metalloproteinase with thrombospondin motifs 5 (Homo sapiens) (UniProt Q9UNA0).
T1 sequence (whole entry): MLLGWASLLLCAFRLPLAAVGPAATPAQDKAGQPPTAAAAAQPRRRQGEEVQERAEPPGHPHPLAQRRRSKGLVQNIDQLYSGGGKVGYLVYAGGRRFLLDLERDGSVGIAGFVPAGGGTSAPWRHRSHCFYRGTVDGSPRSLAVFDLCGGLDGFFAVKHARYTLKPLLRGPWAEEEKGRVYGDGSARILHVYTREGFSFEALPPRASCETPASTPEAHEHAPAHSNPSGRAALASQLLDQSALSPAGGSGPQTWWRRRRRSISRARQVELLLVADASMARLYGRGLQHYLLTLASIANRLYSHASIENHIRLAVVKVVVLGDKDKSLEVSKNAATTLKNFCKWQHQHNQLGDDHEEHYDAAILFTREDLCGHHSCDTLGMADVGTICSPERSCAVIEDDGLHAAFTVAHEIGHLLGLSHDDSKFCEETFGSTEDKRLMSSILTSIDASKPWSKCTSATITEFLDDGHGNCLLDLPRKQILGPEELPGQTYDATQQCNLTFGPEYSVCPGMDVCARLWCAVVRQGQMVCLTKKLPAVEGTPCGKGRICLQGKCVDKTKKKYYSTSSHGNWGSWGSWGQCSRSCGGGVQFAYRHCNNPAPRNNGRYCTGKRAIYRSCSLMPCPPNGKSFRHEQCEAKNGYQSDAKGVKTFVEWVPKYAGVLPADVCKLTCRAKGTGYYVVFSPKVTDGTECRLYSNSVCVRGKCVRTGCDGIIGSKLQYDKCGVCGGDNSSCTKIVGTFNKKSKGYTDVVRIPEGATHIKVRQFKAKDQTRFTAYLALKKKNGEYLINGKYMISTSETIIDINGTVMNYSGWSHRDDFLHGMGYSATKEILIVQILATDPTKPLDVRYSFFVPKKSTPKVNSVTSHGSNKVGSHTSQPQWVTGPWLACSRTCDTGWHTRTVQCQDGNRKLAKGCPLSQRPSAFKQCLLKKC
The series is described as follows: Inhibition of human recombinant ADAMTS-5 using QTVTWPDMELPLPRNITEGEARGSVIL-TVKPIFEVSPSPL(biotinyl)K as substrate at 100 uM incubated 10 mins prior to substrate addition measured after 3 hrs by spectrophotometry.

The target in series [2] is T2, A disintegrin and metalloproteinase with thrombospondin motifs 5 (Homo sapiens, UniProt Q9UNA0).
T2 sequence (Q9UNA0 whole entry): T1 sequence (whole entry)
The series is described as follows: Inhibition of human recombinant ADAMTS-5 using QTVTWPDMELPLPRNITEGEARGSVIL-TVKPIFEVSPSPL(biotinyl)K as substrate incubated 10 mins prior to substrate addition measured after 3 hrs by spectrophotometry.

Series [3] deals with T3, A disintegrin and metalloproteinase with thrombospondin motifs 4 (Homo sapiens, UniProt O75173).
T3 sequence (O75173 whole entry): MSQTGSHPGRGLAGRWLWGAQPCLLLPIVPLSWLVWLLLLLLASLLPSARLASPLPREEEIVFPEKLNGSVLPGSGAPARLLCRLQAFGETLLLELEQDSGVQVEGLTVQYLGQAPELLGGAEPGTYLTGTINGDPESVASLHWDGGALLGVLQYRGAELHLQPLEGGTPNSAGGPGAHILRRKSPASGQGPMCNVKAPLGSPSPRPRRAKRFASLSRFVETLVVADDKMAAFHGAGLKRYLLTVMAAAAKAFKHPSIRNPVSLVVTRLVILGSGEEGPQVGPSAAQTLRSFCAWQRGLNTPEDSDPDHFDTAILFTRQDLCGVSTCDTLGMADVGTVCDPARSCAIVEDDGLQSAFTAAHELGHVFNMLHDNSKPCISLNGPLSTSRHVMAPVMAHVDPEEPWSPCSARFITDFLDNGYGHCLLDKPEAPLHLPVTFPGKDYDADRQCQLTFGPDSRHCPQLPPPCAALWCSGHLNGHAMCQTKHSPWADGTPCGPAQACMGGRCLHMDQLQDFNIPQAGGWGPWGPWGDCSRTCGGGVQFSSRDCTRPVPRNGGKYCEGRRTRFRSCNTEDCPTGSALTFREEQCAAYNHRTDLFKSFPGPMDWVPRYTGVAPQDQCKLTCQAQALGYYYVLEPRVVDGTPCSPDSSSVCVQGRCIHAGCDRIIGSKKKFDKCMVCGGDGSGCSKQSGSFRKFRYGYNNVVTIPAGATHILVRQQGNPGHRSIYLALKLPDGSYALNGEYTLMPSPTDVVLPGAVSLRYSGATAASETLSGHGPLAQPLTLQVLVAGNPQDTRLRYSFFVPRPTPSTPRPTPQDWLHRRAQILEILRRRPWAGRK
The series is described as follows: Inhibition of human recombinant ADAMTS-4 using QTVTWPDMELPLPRNITEGEARGSVIL-TVKPIFEVSPSPL(biotinyl)K as substrate incubated for 10 mins prior to substrate addition measured after 3 hrs by spectrophotometry. The method in brief: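 It was then added to streptavidin wells coated with the biotinylated 41-mer aggrecan peptide and reacted for 3 h at 37 °C. Cleavage product was detected by BC-3 anti-ARGxx ELISA with HRP and TMB, read at 450 nm.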

A short description of series [4]: Solubility of the compound at 100 uM. It counts as physicochemical.
For series [5], the target named is T1, A disintegrin and metalloproteinase with thrombospondin motifs 5 (Homo sapiens). In words: Inhibition of human recombinant ADAMTS-5 using bovine articular aggrecan as substrate incubated 20 mins prior to substrate addition measured after 48 hrs by spectrophotometry. The method in brief: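 ADAMTS-5 (3.4 µL of 600 nM stock) was pre-incubated 20 min at 37 °C with compound or 4% DMSO vehicle in Tris/NaCl/CaCl₂/Brij35, pH 7.5. Bovine articular aggrecan (50 µg/mL final) was added for 48 h at 37 °C, then stopped with EDTA. Samples were bound to PVDF and digested with chondroitinase ABC and keratanase. The ARGSVIL neoepitope was detected by BC-3 ELISA with TMB, read at 450 nm.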

A value given as a limit tells only on which side of the number the result lay.

From ChEMBL document CHEMBL2434855, “Aggrecanase-2 inhibitors based on the acylthiosemicarbazide zinc-binding group” (Eur J Med Chem, 2013) come the findings set out here.

As to `O=C(COc1ccc(F)cc1)NNC(=S)NCc1ccc(-c2ccccc2)cc1`, the inhibition in series [1] turned out to be 49%. In series [2], the IC50 came out at 100000 nM.

Turning to `O=C(Cc1ccc(-c2ccccc2)cc1)NNC(=S)NCCc1ccc(Cl)cc1`, in series [2], the concentration for half-maximal inhibition (IC50) turned out to be 5200 nM.

For `O=C(COc1ccc(Cl)cc1)NNC(=S)NCCCc1ccccc1`, the results for the 50% inhibitory concentration (IC50) in series [2] and in series [3] were 1400 nM and 2000 nM, respectively.

For the compound `O=C(COc1ccc(Cl)c(Cl)c1)NNC(=S)NCc1ccc(-c2ccccc2)cc1`, in series [2], the IC50 turned out to be 1200 nM.

As to `O=C(COc1ccccc1)NNC(=S)NCc1ccc(-c2ccccc2)cc1`, the IC50 in series [2] stood at 10000 nM.

In the case of `CN(CCCCc1ccccc1)C(=S)NNC(=O)COc1ccc(Cl)cc1`, the IC50 in series [2] worked out at 1100 nM; in series [3] it was 1500 nM.

`O=C(Cc1nc(-c2ccccc2)no1)NNC(=S)NCCCCC1CCCCC1`: the IC50 in series [2] was 340 nM.

Regarding `O=C(COc1ccc([N+](=O)[O-])cc1)NNC(=S)NCc1ccc(-c2ccccc2)cc1`, the IC50 in series [2] was determined as 4000 nM.

As to `O=C(COc1ccccc1Cl)NNC(=S)NCc1ccc(-c2ccccc2)cc1`, in series [2], the IC50 was determined as 1900 nM.

For the compound `O=C(COc1ccc(Cl)cc1)NCC(S)C(=O)NCCc1ccccc1` (stereo not given), the IC50 in series [2] turned out to be 8700 nM.

As for `O=C(COc1ccc(Cl)cc1)NNC(=S)NCc1ccccc1-c1ccccc1`, the figures for the IC50 in series [2] and in series [3] were 490 nM and 2900 nM, respectively.

With `O=C(Cc1nc(-c2cnccn2)no1)NNC(=S)NCCCCC1CCCCC1`, the IC50 in series [2] stood at 3100 nM.

Regarding `COc1ccc(OCC(=O)NNC(=S)NCCCCC2CCCCC2)cc1`, the inhibition in series [1] stood at 50%. Also, in series [2], the IC50 was more than 100000 nM.

Consider `O=C(COc1ccc(OCc2ccccc2)cc1)NNC(=S)NCc1ccc(-c2ccccc2)cc1`, for which the 50% inhibitory concentration (IC50) in series [2] was 1000 nM.

For `O=C(COc1ccc(Cl)cc1)NNC(=S)NCc1cccnc1`, the inhibition in series [1] came out at 50%. In addition, the IC50 in series [2] came out at 100000 nM.

`O=C(NNC(=S)NCc1ccc(-c2ccccc2)cc1)C1CNc2cc(Cl)ccc2O1` (stereo not given): in series [2], the half-inhibitory concentration (IC50) turned out to be 3300 nM.

Regarding `CN(NC(=S)NCc1ccc(-c2ccccc2)cc1)C(=O)COc1ccc(Cl)cc1`, the inhibition in series [1] was less than 30%. The IC50 in series [2] was more than 100000 nM.

With `O=C(COc1cccc2ccccc12)NNC(=S)NCCCCC1CCCCC1`, the IC50 in series [2] amounted to 880 nM; in series [3], 1000 nM.

On to `O=C(CNc1ccc(Cl)cc1)NNC(=S)NCc1ccc(-c2ccccc2)cc1`, for which the IC50 in series [2] was 6300 nM.

For the compound `CC(C)(Oc1ccc(Cl)cc1)C(=O)NNC(=S)NCc1ccc(-c2ccccc2)cc1`, the IC50 in series [2] was found to be 6900 nM.

For the compound `O=C(COc1ccc([N+](=O)[O-])cc1)NNC(=S)NCCCCC1CCCCC1`, the IC50 in series [2] was determined as 810 nM; in series [3] it was 790 nM.

In the case of `O=C(COc1ccc(-c2ccccc2)cc1)NNC(=S)NCc1ccc(-c2ccccc2)cc1`, the IC50 in series [2] worked out at 60000 nM. Moreover, the solubility entry in series [4] is given as “Insoluble”.

With `O=C(Cc1ccc(-c2ccccc2)cc1)NNC(=S)NCCCCC1CCCCC1`, the IC50 in series [2] was 300 nM; in series [3] it was 730 nM.

On to `O=C(COc1ccc(Cl)cc1)NNC(=S)NCc1ccc(-c2ccccc2)cc1`, for which the IC50 in series [2] was found to be 1200 nM.

As to `O=C(COc1ccc(Cl)cc1)Nn1ccn(Cc2ccc(-c3ccccc3)cc2)c1=S`, the inhibition in series [1] was less than 30%. The IC50 in series [2] is more than 100000 nM.

As for `O=C(COc1ccccc1)NNC(=S)NCCCCC1CCCCC1`, the inhibition in series [1] is less than 20%. Besides, the IC50 in series [2] is more than 100000 nM.

In the case of `O=C(COc1ccc(Cl)cc1)NNC(=S)NCCc1ccccc1`, the concentration for half-maximal inhibition (IC50) in series [2] came out at 2800 nM.

With `O=C(COc1ccc(Cl)cc1Cl)NNC(=S)NCc1ccc(-c2ccccc2)cc1`, in series [2], the half-inhibitory concentration (IC50) came to 1200 nM.

As for `O=C(COc1ccc(Cl)cc1)NNC(=S)N1CCC(Cc2ccccc2)CC1`, the half-maximal inhibitory concentration (IC50) in series [2] stood at 1600 nM.

For `O=C(COc1ccc(Cl)cc1)NNC(=S)NCCCCc1ccccc1`, the IC50 in series [2] stood at 1000 nM.

Regarding `O=C(COc1ccc(C(F)(F)F)cc1)NNC(=S)NCCCCC1CCCCC1`, the IC50 in series [2] was 540 nM; in series [3], 610 nM.

On to `O=C(COc1ccc(C(F)(F)F)cc1)NNC(=S)NCc1ccc(-c2ccccc2)cc1`, for which the IC50 in series [2] amounted to 1700 nM.

Consider `CN(NC(=S)NCCCCC1CCCCC1)C(=O)COc1ccc(Cl)cc1`, for which the inhibition in series [1] is less than 30%. Besides, in series [2], the concentration for half-maximal inhibition (IC50) was more than 100000 nM.

Regarding `O=C(NNC(=S)NCc1ccc(-c2ccccc2)cc1)c1ccc(Cl)cc1`, the IC50 in series [2] turned out to be 700 nM; in series [3], 1600 nM.

As to `O=C(COc1ccc(Cl)cc1)NCC(=S)NCc1ccc(-c2ccccc2)cc1`, the inhibition in series [1] was less than 30%. Besides, the IC50 in series [2] is more than 100000 nM.

`O=C(COc1ccc2ccccc2c1)NNC(=S)NCc1ccc(-c2ccccc2)cc1`: in series [2], the IC50 came out at 3200 nM.

On to `O=C(COc1ccc(Cl)cc1)NNC(=S)NCc1ccccc1`, for which the IC50 in series [2] turned out to be 12600 nM.

With `O=C(NNC(=S)NCCCCC1CCCCC1)c1ccc(Cl)cc1`, the 50% inhibitory concentration (IC50) in series [2] was determined as 670 nM; in series [3], 1400 nM. Also, in series [5], the inhibition result was “Dose-dependent effect”.

Regarding `O=C(COc1cccc(Cl)c1)NNC(=S)NCc1ccc(-c2ccccc2)cc1`, the IC50 in series [2] stood at 2100 nM.

Turning to `O=C(COc1ccc(Cl)cc1)NNC(=S)NCc1cccc(-c2ccccc2)c1`, the IC50 in series [2] was determined as 2300 nM.

Consider `CC(=O)NNC(=S)NCCCCC1CCCCC1`, for which the inhibition in series [1] is less than 20%. Also, the IC50 in series [2] is more than 100000 nM.

As for `O=C(NNC(=S)NCCCCC1CCCCC1)C1CNc2cc(Cl)ccc2O1` (stereo not given), the IC50 in series [2] was found to be 1260 nM.

On to `COc1ccc(OCC(=O)NNC(=S)NCc2ccc(-c3ccccc3)cc2)cc1`, for which, in series [2], the IC50 is 1700 nM.

Take `O=C(COc1cccc2ccccc12)NNC(=S)NCc1ccc(-c2ccccc2)cc1`: the IC50 in series [2] was determined as 4100 nM.

For the compound `O=C(COc1ccc(Cl)cc1)NNC(=S)NCCCn1ccnc1`, in series [2], the half-inhibitory concentration (IC50) was found to be 1600 nM.

The term inhibition denotes the drop in the measured response relative to a control, in per cent. The IC50 is the concentration that gives 50% inhibition.
